High-throughput results (PubChem)
Kir21 block = blocks the mouse Kir2.1 inward-rectifier potassium channel; P35561; HEK293-Kir2.1, FluxOR thallium flux fluorescence; active compounds read low; B-score at 10 µM; 310,000 compounds, 0.85% hits; AID 1672;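 active = fluorescence ratio B-score at or below minus 3 SD of library scores, with starting-brightness B-score within 2 SD, cut at about -4.2 in these data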;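 note: channel flux triggered by added potassium and thallium sulfate stimulus; B-score of peak minus minimum fluorescence over baseline after thallium stimulus; more negative B-score means stronger Kir2.1 block with less thallium influx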
KCNK9 inh = blocks the human KCNK9 two-pore domain potassium channel; Q9NPC2; HEK293 KCNK9, FluxOR thallium flux fluorescence; active compounds read low; B-score at 10 µM; 310,000 compounds, 1.2% hits;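 active = ratio B-score over 3 SD below the library mean, with starting fluorescence within 5 SD of its mean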;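 note: negative B-score means less thallium flux so channel inhibition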
KCNQ1 pot = human KCNQ1 channel potentiation or activation. P51787. CHO-K1 KCNQ1, thallium flux FluxOR fluorescence; active compounds read high. B-score at 10 µM. 310,000 compounds, 0.35% hits. AID 2648;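 active = fluorescence ratio B-score, a plate-corrected score, at least three library SD, with initial intensity B-score within 5 SD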
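System: Stable KCNQ1 CHO-K1 line | Incubation: 90 min dye loading and 20 min compound exposure, both at room temperature | Measure: Ratio B score | Medium: Assay buffer for compound exposure, DMSO matched across wells | Compound dosing: Single-concentration screen | Probe or stimulus: K+/Tl+ depolarizing stimulus | Measured by: Kinetic FluxOR fluorescence, 10 s baseline plus 110 s post-stimulus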
KCNQ1 block = human KCNQ1 channel inhibition. P51787. CHO-K1 KCNQ1, FluxOR thallium flux fluorescence; active compounds read high. 310,000 compounds, 1.3% hits. B-score at 10 µM;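 active = compounds whose thallium flux B-score, printed positive for inhibition, exceeds three library SD while starting fluorescence stays within three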;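 note: channel opened by potassium depolarization with thallium stimulus after 20 min compound exposure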
KCNK3 block = human KCNK3 channel inhibition, primary screen; CHO-KCNK3 thallium flux, FluxOR fluorescence; active compounds read low; B-score at 10 µM; O14649; AID 602410; 340,000 compounds, 0.84% hits;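 active = B-score under library mean minus 4 SD, starting fluorescence ratio at most library mean plus 5 SD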;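 note: more negative B-score means stronger inhibition of thallium flux through KCNK3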
Target sequence (O14649 whole entry, looked up): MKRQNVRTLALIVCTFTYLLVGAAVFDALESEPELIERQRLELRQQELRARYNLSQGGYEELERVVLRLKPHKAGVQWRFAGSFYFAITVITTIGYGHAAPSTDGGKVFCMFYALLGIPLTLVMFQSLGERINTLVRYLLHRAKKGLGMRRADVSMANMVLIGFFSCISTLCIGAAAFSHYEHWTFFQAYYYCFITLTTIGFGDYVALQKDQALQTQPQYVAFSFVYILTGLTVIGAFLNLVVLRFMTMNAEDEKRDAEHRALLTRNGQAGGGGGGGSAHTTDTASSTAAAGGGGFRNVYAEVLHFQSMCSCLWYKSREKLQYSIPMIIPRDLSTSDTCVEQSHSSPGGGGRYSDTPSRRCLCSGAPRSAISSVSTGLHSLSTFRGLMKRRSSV
hERG rescue = hERG (human) protection from proarrhythmic block; 310,000 compounds, 0.51% hits; Q12809; CHO-hERG, FluxOR thallium flux, dofetilide IC70 present; activation (rescue from dofetilide block), less the hit threshold, % at 10 µM;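 active = activation above the mean of controls blocked by dofetilide plus 5 SD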;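 note: thallium influx through hERG after potassium depolarization seen as dye fluorescence rise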
KCNK9 block conf = human KCNK9 inhibitor confirmation; shares compounds with KCNK9 inh; HEK293 KCNK9 cells, FluxOR thallium flux fluorescence; inhibition, % at 10 µM; 4,900 compounds, 43% hits;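 active = thallium signal inhibited by more than 5 SD of the compound-free buffer control wells, on both duplicate plates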
Kir21 sel = tests whether KCNK9 modulators also affect mouse Kir2.1; 4,900 compounds, 4% hits; Kir2.1 cells, FluxOR thallium flux fluorescence; inhibition, % at 10 µM; shares compounds with KCNK9 inh; AID 492993;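 active = thallium signal drop more than 5 SD beyond the mean of the no-compound control wells, seen in both duplicate plates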;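 note: signal is fluorescence rise after thallium addition divided by baseline fluorescence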
HEK293 Tl ctr = non-induced cell nonspecific activity of KCNK9 modulators; shares compounds with KCNK9 inh; non-induced KCNK9-HEK293, FluxOR thallium flux; inhibition, % at 10 µM; 4,900 compounds, 40% hits;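 active = thallium signal drop beyond 5 SD of the untreated control mean, on both duplicate plates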
Hits are given with their value; - = inactive; . = no result given. Rows were chosen to be rich in hits. Some 3.7% of all compounds tested hit in one or more screens of this group.

SMILES | Kir21 block | KCNK9 inh | KCNQ1 pot | KCNQ1 block | KCNK3 block | hERG rescue | KCNK9 block conf | Kir21 sel | HEK293 Tl ctr
COc1ccc(C2CC2/C(C)=N/OC(=O)c2ccc(F)cc2)cc1 (stereo not given) | - | - | - | - | - | - | - | - | -
CCN(CC)c1ccc(/C=N/N2CCN(Cc3ccc(C)cc3C)CC2)c(O)c1 | - | - | - | - | - | - | - | - | -
CC(OC(=O)c1ccc(S(=O)(=O)NCc2ccco2)cc1)C(=O)Nc1ncc(Cl)cc1Cl (stereo not given) | - | - | - | - | - | - | . | . | .
CC(C)n1c(CNC(=O)c2ccccc2F)nnc1SCC(=O)NC1CCCCC1 | . | . | . | . | - | . | . | . | .
Cc1cc(C)c(C)c(S(=O)(=O)NCC(=O)NCC2CCCCC2)c1C | - | -12.3 | - | - | - | - | 33.5% | - | 26.5%
NC(=O)c1ccc(NC(=O)CSc2nnc(-c3ccccn3)n2N)cc1 | - | - | - | - | - | - | . | . | .
CN1CC(c2ccccc2)Oc2ccccc2C1=S (stereo not given) | - | - | - | - | - | - | . | . | .
O=C(CSc1nc2ccccc2c(=O)n1Cc1ccco1)NCc1ccccc1 | - | - | - | - | - | - | . | . | .
Cc1ccc(NC(=O)C(Nc2cccc(C)c2)c2ccccc2)cc1 (stereo not given) | - | - | - | - | - | - | 33.0% | - | 32.5%
CCOC(=O)C(Oc1ccc2c(-c3ccccc3)cc(=O)oc2c1C)c1ccccc1 (stereo not given) | - | - | - | - | - | - | . | . | .
COc1ccccc1N1CCN(C(=O)CSc2nc3ccccc3nc2N2CCC(C)CC2)CC1 | - | - | - | - | - | - | - | - | -
O=C(NNC(=O)c1c(O)c2ccccc2[nH]c1=O)c1ccccc1Br | - | - | - | - | - | - | . | . | .
Cn1cc(CN2CCCC(CNC(=O)c3ccc4c(c3)OCO4)C2)c2ccccc21 (stereo not given) | - | - | - | - | - | - | . | . | .
Cc1ccccc1OCCn1cc(C(=S)N2CCCC2)c2ccccc21 | - | -9.6 | - | - | - | - | - | - | 30%
Fc1ccc(-c2ccc3c(c2)C2CC3CCN2Cc2ccc3c(c2)OCO3)cc1 (stereo not given) | . | . | . | . | - | . | . | . | .
CCOC(CCn1c(SCc2cccc([N+](=O)[O-])c2)nc2ccccc2c1=O)OCC | - | -15 | - | - | - | - | 68% | - | 45%
O=C(Oc1ccc(-c2ccccc2)cc1)c1ccco1 | . | . | . | . | - | . | . | . | .
CCN(C(=O)CSc1nnc(-c2cccc(F)c2)n1N)c1c(N)n(Cc2ccccc2)c(=O)[nH]c1=O | . | . | . | . | - | . | . | . | .
COc1ccc([C@@H]2[C@@H]3C(=O)N(C(C)(C)C)C(=O)[C@@H]3[C@]3(CC(C)C)C(=O)N(c4cccc(Br)c4)C(=O)N23)cc1 | - | - | - | - | - | - | . | . | .
COC(=O)c1sccc1NC(=S)N1CCN(c2ccc(F)cc2)CC1 | - | -9.7 | - | - | - | - | - | - | 32%
Cn1cc(C(C[N+](=O)[O-])c2ccccc2)c2ccccc21 (stereo not given) | - | - | - | - | - | - | . | . | .
CN(C)c1ccccc1C(=O)N1CCCC(C(=O)c2ccc3ccccc3c2)C1 (stereo not given) | - | - | - | - | - | - | - | - | -
CSc1ncccc1C(=O)N1CCCC(C(=O)c2ccc3ccccc3c2)C1 (stereo not given) | - | - | - | - | - | - | - | - | -
COc1cc(C2c3c(oc4ccccc4c3=O)C(=O)N2c2ccc(C)cn2)ccc1O (stereo not given) | - | - | - | - | - | - | . | . | .
O=[N+]([O-])c1c(C(Cl)Cl)nn(-c2ccccc2)c1N1CCCC1 | - | - | - | - | - | - | . | . | .
SMILES | Kir21 block | KCNK9 inh | KCNQ1 pot | KCNQ1 block | KCNK3 block | hERG rescue | KCNK9 block conf | Kir21 sel | HEK293 Tl ctr
Cc1ccc(NC(=O)c2cc(C)n(-c3ccccc3)c2C)cc1 | - | - | - | - | - | - | - | - | -
O=C(O)c1ccccc1NC(=O)C(c1ccccc1)c1ccccc1 | - | - | - | - | - | - | . | . | .
c1ccc(Nc2nc(N3CCCC3)nc(N3CCCC3)n2)cc1 | - | - | - | - | - | - | . | . | .
CCN(CC)c1ccc(/C=N/N2CCN(Cc3ccccc3)CC2)c(O)c1 | - | - | - | - | - | - | - | - | -
COCC1CCN(C(=O)c2cc(COc3ccc4c(c3)CCCC4)on2)C1 (stereo not given) | - | - | - | - | - | - | - | - | -
Cc1ccc(C)c(N2CCN(CC3CCCCC3)CC2)c1 | - | - | - | - | - | - | - | - | -
O=C(Nc1ccccc1)Nc1sccc1-c1nc2ccccc2s1 | - | - | - | - | - | - | . | . | .
CCOC(=O)C1=CN(Cc2ccc(OC)cc2)C=C(C(=O)OCC)C1c1cccs1 | - | -19 | - | - | - | - | 72% | - | 41%
COc1cc(OC)cc(C(=O)N(Cc2ccco2)c2c(N)n(Cc3ccccc3)c(=O)[nH]c2=O)c1 | . | . | . | . | - | . | . | . | .
Cc1ccc(C)c(N2CCN(C(=O)c3cc4c(C)nc5ccccc5c4o3)CC2)c1 | - | -8.79 | - | - | - | - | 35.0% | - | -
COc1ccc(CCN(C)C2CCCN(C(=O)CCC(F)(F)F)C2)cc1OC (stereo not given) | - | - | - | - | - | - | . | . | .
Cc1cccc(C(=O)Nc2ccc(NC(=O)c3ccccc3)cc2)c1 | - | -11.4 | - | - | - | - | 54.0% | - | -
CCCCc1ccc(-n2nnnc2SCC(=O)Nc2cc(OC)c([N+](=O)[O-])cc2C)cc1 | - | - | - | - | - | - | - | - | -
Cc1cc(OCC(=O)N2CCC(O)CC2)c2c(C)cc(=O)oc2c1 | - | - | - | - | - | - | . | . | .
Cc1cc(C)cc(CC2CC(=O)N(c3cc(C)ccc3C)C2=O)c1 (stereo not given) | - | - | - | - | - | - | - | - | -
Cn1nnc(-c2ccc(OCc3ccccc3F)cc2)n1 | - | - | - | - | - | - | . | . | .
Cc1cc(C)cc(OCC(=O)OCC(=O)Nc2c(C)n(C)n(-c3ccccc3)c2=O)c1 | - | - | - | - | - | - | . | . | .
COc1ccccc1NS(=O)(=O)c1ccc2oc(SCc3ccc(F)cc3)nc2c1 | - | - | - | - | - | - | . | . | .
CCCCn1c(SCc2cccc([N+](=O)[O-])c2)nc2ccsc2c1=O | - | -16 | - | 6 | - | - | 80% | - | 38%
CCS(=O)(=O)C1=NN2C(=N)/C(=C\c3ccc(OCCOc4cccc(OC)c4)c(OC)c3)C(=O)N=C2S1 | - | - | - | - | - | - | - | - | -
CC(=O)c1cccc(OCC(=O)N(CCC2=CCCCC2)c2c(N)n(Cc3ccccc3)c(=O)[nH]c2=O)c1 | . | . | . | . | - | . | . | . | .
